Measurements: ChEMBL document CHEMBL2424551, “Synthesis, in vitro evaluation and molecular modelling of naphthalimide analogue as anticancer agents” (2013)

Assays:
Type in all cases: functional
[1] = system: NCI-H522; experiment: Growth inhibition of human NCI-H522 cells at 10 uM after 48 hrs by SRB assay; details: NCI-H522, 48 h, read-out: GI
In short: (§1)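 Cells grown in RPMI 1640 with 5% FBS and 2 mM L-glutamine, plated at 5000–40,000 cells/well by doubling time and preincubated 24 h (37 °C, 5% CO2); a time-zero plate is TCA-fixed. Single dose added, then 48 h incubation. Fixed with cold TCA, stained with 0.4% SRB, dye solubilized in 10 mM Tris base, absorbance at 515 nm; percent growth vs time-zero and untreated control.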

[2] = system: NCI-H226; experiment: Growth inhibition of human NCI-H226 cells at 10 uM after 48 hrs by SRB assay; details: NCI-H226, 48 h, read-out: GI; in short: as §1
[3] = system: NCI-H23; experiment: Growth inhibition of human NCI-H23 cells at 10 uM after 48 hrs by SRB assay; details: NCI-H23, 48 h, read-out: GI; in short: as §1
[4] = system: HOP-92; experiment: Growth inhibition of human HOP92 cells at 10 uM after 48 hrs by SRB assay; details: HOP-92, 48 h, read-out: GI; in short: as §1
[5] = Growth inhibition of human EKVX cells at 10 uM after 48 hrs by SRB assay; details: read-out: GI; in short: as §1
[6] = system: CCRF-CEM; experiment: Growth inhibition of human CCRF-CEM cells at 10 uM after 48 hrs by SRB assay; details: read-out: GI; in short: as §1
[7] = system: BT-549; experiment: Growth inhibition of human BT549 cells at 10 uM after 48 hrs by SRB assay; details: BT-549, 48 h, read-out: GI; in short: as §1
[8] = system: T47D; experiment: Growth inhibition of human T47D cells at 10 uM after 48 hrs by SRB assay; details: read-out: GI
In short: (§2)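 NCI 60-cell-line screen with a single 10 µM dose. Cells are grown in RPMI 1640 with 5% FBS and 2 mM L-glutamine, plated at 5000–40,000 cells/well according to doubling time, and preincubated 24 h at 37 °C, 5% CO2; time-zero plates are TCA-fixed at that point. Drug exposure is 48 h. Adherent cells are fixed with cold TCA, stained with 0.4% SRB in 1% acetic acid and read at 515 nm. Percent growth is calculated relative to time-zero and untreated controls and reported as GI%.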

[9] = system: Hs-578T; experiment: Growth inhibition of human Hs578T cells at 10 uM after 48 hrs by SRB assay; details: read-out: GI; in short: as §1
[10] = system: PC-3; experiment: Growth inhibition of human PC3 cells at 10 uM after 48 hrs by SRB assay; details: PC-3, 48 h, read-out: GI; in short: as §1
[11] = system: TK-10; experiment: Growth inhibition of human TK10 cells at 10 uM after 48 hrs by SRB assay; details: TK-10, 48 h, read-out: GI; in short: as §2
[12] = system: RXF 393; experiment: Growth inhibition of human RXF393 cells at 10 uM after 48 hrs by SRB assay; details: RXF 393, 48 h, read-out: GI; in short: as §1
[13] = system: ACHN; experiment: Growth inhibition of human ACHN cells at 10 uM after 48 hrs by SRB assay; details: read-out: GI; in short: as §1
[14] = system: OVCAR-5; experiment: Growth inhibition of human OVCAR5 cells at 10 uM after 48 hrs by SRB assay; details: OVCAR-5, 48 h, read-out: GI; in short: as §1
[15] = system: OVCAR-8; experiment: Growth inhibition of human OVCAR8 cells at 10 uM after 48 hrs by SRB assay; details: OVCAR-8, 48 h, read-out: GI; in short: as §1
[16] = system: IGROV-1; experiment: Growth inhibition of human IGROV1 cells at 10 uM after 48 hrs by SRB assay; details: IGROV-1, 48 h, read-out: GI; in short: as §1
[17] = system: UACC-62; experiment: Growth inhibition of human UACC62 cells at 10 uM after 48 hrs by SRB assay; details: UACC-62, 48 h, read-out: GI; in short: as §2
[18] = system: MDA-MB-435; experiment: Growth inhibition of human MDA-MB-435 cells at 10 uM after 48 hrs by SRB assay; details: MDA-MB-435, 48 h, read-out: GI; in short: as §1
[19] = system: LOX IMVI; experiment: Growth inhibition of human LOXIMVI cells at 10 uM after 48 hrs by SRB assay; details: read-out: GI; in short: as §1
[20] = system: Malme-3M; experiment: Growth inhibition of human MALME-3M cells at 10 uM after 48 hrs by SRB assay; details: read-out: GI; in short: as §1
[21] = system: U-251; experiment: Growth inhibition of human U251 cells at 10 uM after 48 hrs by SRB assay; details: U-251, 48 h, read-out: GI; in short: as §2
[22] = system: SNB-75; experiment: Growth inhibition of human SNB75 cells at 10 uM after 48 hrs by SRB assay; details: SNB-75, 48 h, read-out: GI; in short: as §2
[23] = system: SF-268; experiment: Growth inhibition of human SF268 cells at 10 uM after 48 hrs by SRB assay; details: SF-268, 48 h, read-out: GI; in short: as §1
[24] = system: HT-29; experiment: Growth inhibition of human HT-29 cells at 10 uM after 48 hrs by SRB assay; details: HT-29, 48 h, read-out: GI; in short: as §1
[25] = system: KM12; experiment: Growth inhibition of human KM12 cells at 10 uM after 48 hrs by SRB assay; details: KM12, 48 h, read-out: GI; in short: as §1
[26] = system: HCT-116; experiment: Growth inhibition of human HCT116 cells at 10 uM after 48 hrs by SRB assay; details: HCT-116, 48 h, read-out: GI; in short: as §1
[27] = Cytotoxicity against human breast cancer cells after 48 hrs by SRB assay; details: Cancer cell lines
In short: (§3)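 Five-concentration screen (10-fold or ½-log serial dilutions) on the 60-line panel. Cells grown in RPMI 1640 with 5% FBS and 2 mM L-glutamine, plated at 5000–40,000/well by doubling time, preincubated 24 h at 37 °C, 5% CO2, then exposed 48 h. Time-zero plates TCA-fixed. SRB stain, Tris-solubilized, A515. GI50, TGI and LC50 derived from Tz, C and Ti.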

[28] = Cytotoxicity against human prostate cancer cells after 48 hrs by SRB assay; details: Cancer cell lines; in short: as §3
[29] = Cytotoxicity against human renal cancer cells after 48 hrs by SRB assay; details: Cancer cell lines; in short: as §3
[30] = Cytotoxicity against human melanoma cells after 48 hrs by SRB assay; details: Melanoma cell; in short: as §3
[31] = Cytotoxicity against human ovarian cancer cells after 48 hrs by SRB assay; details: Cancer cell lines; in short: as §3
[32] = Cytotoxicity against human CNS cancer cells after 48 hrs by SRB assay; details: Cancer cell lines; in short: as §3
[33] = Cytotoxicity against human colon cancer cells after 48 hrs by SRB assay; details: Cancer cell lines; in short: as §3
[34] = Cytotoxicity against human non-small cell lung cancer cells after 48 hrs by SRB assay; details: Cancer cell lines; in short: as §3
[35] = Cytotoxicity against human leukemia cells after 48 hrs by SRB assay; details: Leukemia cell; in short: as §3
[36] = read-out: LC50 (the source's name)

Structure (SMILES): O=c1c2cccc3c(N4CCCC4)ccc(c32)c2nc3ccccc3n12
- inhibition of growth at 10 µM [1]: 28.9%
- inhibition of growth at 10 µM [2]: 44.7%
- inhibition of growth at 10 µM [3]: 31.8%
- inhibition of growth at 10 µM [4]: 59.3%
- inhibition of growth at 10 µM [5]: 24.1%
- inhibition of growth at 10 µM [6]: 46.3%
- inhibition of growth at 10 µM [7]: 28.8%
- inhibition of growth at 10 µM [8]: 27.9%
- inhibition of growth at 10 µM [9]: 32.8%
- inhibition of growth at 10 µM [10]: 32.1%
- inhibition of growth at 10 µM [11]: < 20%
- inhibition of growth at 10 µM [12]: < 20%
- inhibition of growth at 10 µM [13]: 47.6%
- inhibition of growth at 10 µM [14]: < 20%
- inhibition of growth at 10 µM [15]: 34%
- inhibition of growth at 10 µM [16]: 42.9%
- inhibition of growth at 10 µM [17]: 37.5%
- inhibition of growth at 10 µM [18]: < 20%
- inhibition of growth at 10 µM [19]: 48.3%
- inhibition of growth at 10 µM [20]: 29.6%
- inhibition of growth at 10 µM [21]: 35.3%
- inhibition of growth at 10 µM [22]: 27%
- inhibition of growth at 10 µM [23]: < 20%
- inhibition of growth at 10 µM [24]: 22.2%
- inhibition of growth at 10 µM [25]: < 20%
- inhibition of growth at 10 µM [26]: 45.3%

Structure (SMILES): O=c1c2cccc3c(N4CCOCC4)ccc(c32)c2nc3ccccc3n12
- inhibition of growth at 10 µM [1]: < 20%
- inhibition of growth at 10 µM [2]: < 20%
- inhibition of growth at 10 µM [3]: 23.1%
- inhibition of growth at 10 µM [4]: 40.8%
- inhibition of growth at 10 µM [5]: 61.7%
- inhibition of growth at 10 µM [6]: < 20%
- inhibition of growth at 10 µM [7]: < 20%
- inhibition of growth at 10 µM [8]: 61.9%
- inhibition of growth at 10 µM [9]: 59.8%
- inhibition of growth at 10 µM [10]: < 20%
- inhibition of growth at 10 µM [11]: 28.2%
- inhibition of growth at 10 µM [12]: < 20%
- inhibition of growth at 10 µM [13]: < 20%
- inhibition of growth at 10 µM [14]: < 20%
- inhibition of growth at 10 µM [15]: < 20%
- inhibition of growth at 10 µM [16]: 41.7%
- inhibition of growth at 10 µM [17]: 37.9%
- inhibition of growth at 10 µM [18]: < 20%
- inhibition of growth at 10 µM [19]: < 20%
- inhibition of growth at 10 µM [20]: < 20%
- inhibition of growth at 10 µM [21]: < 20%
- inhibition of growth at 10 µM [22]: 20.9%
- inhibition of growth at 10 µM [23]: < 20%
- inhibition of growth at 10 µM [24]: < 20%
- inhibition of growth at 10 µM [25]: 21.9%
- inhibition of growth at 10 µM [26]: < 20%

Structure (SMILES): Nc1ccc(Sc2ccc3c4c2cccc4c(=O)n2c4ccccc4nc32)cc1
- inhibition of growth at 10 µM [1]: 40%
- inhibition of growth at 10 µM [2]: 59.4%
- inhibition of growth at 10 µM [3]: 62.5%
- inhibition of growth at 10 µM [4]: 71.3%
- inhibition of growth at 10 µM [6]: 55.1%
- GI50 [27]: 5.2 µM
- TGI [27]: 46 µM
- CC50 [27, 36]: > 100 µM
- GI50 [28]: 3.23 µM
- TGI [28]: 17.9 µM
- GI50 [29]: 3.3 µM
- TGI [29]: 15.4 µM
- CC50 [29, 36]: 88.9 µM
- GI50 [30]: 6.93 µM
- LC50 [30]: 83.9 µM
- TGI [30]: 35.1 µM
- GI50 [31]: 6.97 µM
- TGI [31]: 37.4 µM
- CC50 [31, 36]: 97.9 µM
- GI50 [32]: 4.09 µM
- TGI [32]: 45.4 µM
- CC50 [32, 36]: 94 µM
- GI50 [33]: 6.58 µM
- TGI [33]: 60.8 µM
- CC50 [33, 36]: 98.8 µM
- GI50 [34]: 3.94 µM
- TGI [34]: 32.5 µM
- GI50 [35]: 2.9 µM
- TGI [35]: 44.5 µM
- CC50 [35, 36]: > 100 µM
- inhibition of growth at 10 µM [7]: 40.9%
- inhibition of growth at 10 µM [8]: 60.4%
- inhibition of growth at 10 µM [9]: 40.4%
- inhibition of growth at 10 µM [10]: 49.6%
- inhibition of growth at 10 µM [11]: 21.4%
- inhibition of growth at 10 µM [12]: 27.4%
- inhibition of growth at 10 µM [13]: 77.9%
- inhibition of growth at 10 µM [14]: < 20%
- inhibition of growth at 10 µM [15]: 50%
- inhibition of growth at 10 µM [16]: 65.5%
- inhibition of growth at 10 µM [17]: 68.1%
- inhibition of growth at 10 µM [18]: < 20%
- inhibition of growth at 10 µM [19]: 70.8%
- inhibition of growth at 10 µM [20]: 66%
- inhibition of growth at 10 µM [21]: 60.1%
- inhibition of growth at 10 µM [22]: 56.3%
- inhibition of growth at 10 µM [23]: 40.6%
- inhibition of growth at 10 µM [24]: 33.3%
- inhibition of growth at 10 µM [25]: 26.4%
- inhibition of growth at 10 µM [26]: 53.2%
